CHO parental Ca: ATP-evoked calcium signal inhibitors, parental CHO, primary screen, counter-screen for OX1R antagonist project, cell-based, fluorescence, Fluo-8 calcium dye | parental CHO-K1, ATP-induced calcium, Fluo-8 fluorescence | inhibition, % at 5.6 µM | 330,000 compounds, 0.63% hits | AID 463079, 2010;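 active means inhibition above that plate's mean sample inhibition plus 3 SD, cut at about 26% in these data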;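 further: 0% = ATP-challenged DMSO wells and 100% = DMSO wells without ATP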
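Material – parental CHO cells · Reagent – ATP stimulus · Compound – single nominal dose of 5.6 µM per compound · Detection – Fluo-8 fluorescence · Read-out basis – percent inhibition of calcium signal · Controls – ATP-challenged DMSO wells low, unchallenged DMSO wells high · Repeats – no replicates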
M1 ag parental: counter-screen for M1 agonists: effect in parental CHO-K1 cells; activation, % at 3 µM; 360,000 compounds, 0.48% hits; Fluo-8 calcium fluorescence; scaled to maximal ATP response, vehicle zero; in the data active means activation above about 15%;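 further: untransfected CHO-K1 host cells lacking M1 receptor as counterscreen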
M1 PAM parental: nonselective calcium activators in parental CHO-K1 cells, primary screen, counter-screen for M1 PAM project, cell-based, Fluo-8 calcium fluorescence, full deck, 1536-well. ATP EC20; 0% at ATP EC20, 100% at ATP max. 360,000 compounds, 0.02% hits. AID 602247, 2012. activation, % at 3 µM;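 active means activation above the run cutoff, the mean activation of all test compounds plus 3 SD, cut at about 40% in these data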;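 further: peak over basal fluorescence ratio in a 140 s read after ATP addition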
OX1R antag-1: antagonists of human orexin 1 receptor (OX1R); 330,000 compounds, 1.8% hits; inhibition, % at 6.6 µM; OX1R-expressing cells, FRET antagonist read-out; Orexin/Hypocretin receptor type 1 (Homo sapiens), O43613; AID 485270, 2010; in the data active means inhibition mostly above about 38%, no sharp cut-off; inactive means mostly below about 40%;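 further: 0% = agonist challenge alone and 100% = reference antagonist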
Target sequence (O43613 whole entry, looked up): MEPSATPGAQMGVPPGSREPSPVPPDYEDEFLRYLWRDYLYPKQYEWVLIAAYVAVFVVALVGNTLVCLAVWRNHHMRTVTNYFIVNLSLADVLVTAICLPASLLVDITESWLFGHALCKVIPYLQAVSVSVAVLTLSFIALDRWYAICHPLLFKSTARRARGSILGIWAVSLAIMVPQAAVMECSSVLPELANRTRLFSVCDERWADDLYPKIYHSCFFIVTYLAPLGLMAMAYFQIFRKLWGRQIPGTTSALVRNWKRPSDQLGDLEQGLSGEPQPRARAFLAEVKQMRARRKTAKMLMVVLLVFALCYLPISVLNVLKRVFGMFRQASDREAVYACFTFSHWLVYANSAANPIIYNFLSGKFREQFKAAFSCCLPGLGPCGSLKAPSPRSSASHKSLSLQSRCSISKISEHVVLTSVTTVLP
OX1R antag-2: OX1R (HCRTR1) antagonists, primary screen, fluorescence, CHO/OX1R cells, Fluo-8 calcium, orexin A; Orexin/Hypocretin receptor type 1 (Homo sapiens), O43613; Fluo-8 calcium fluorescence; inhibition, % at 5 µM; 330,000 compounds, 0.43% hits; AID 434989, 2010;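 active means inhibition above its plate's threshold, mean inhibition of all tested compounds on the plate plus 3 SD, cut at about 37% in these data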;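 further: 0% = orexin A challenge wells and 100% = SB-334867-A antagonist wells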
CHO-K1 Ca antag: counter-screen for M1 antagonists: effect in parental CHO-K1 cells | inhibition, % at 3 µM | ATP-induced calcium, Fluo-8 fluorescence | 360,000 compounds, 0.6% hits | AID 602250;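 active means inhibition above a per-plate cutoff, the plate's mean sample inhibition plus 3 SD, cut at about 24% in these data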;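 further: 0% = DMSO plus EC80 ATP and 100% = DMSO alone without ATP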
Active calls of the source: *. Only some compounds are listed: those with a hit (about 2.9% of all), similar ones and a draw of the others.

For O=C(/C=C/c1ccc(OCCCF)cc1)Nc1ccnc(-c2ccncc2)n1 the results were CHO parental Ca 30, M1 ag parental 6, M1 PAM parental 0, OX1R antag-1 85*, OX1R antag-2 22 and CHO-K1 Ca antag -13.
For Brc1cc(Br)c2nc(-c3cccs3)ccc2c1 the results were CHO parental Ca -13, M1 ag parental 1, M1 PAM parental 9, OX1R antag-1 12, OX1R antag-2 -15 and CHO-K1 Ca antag -3.
`Cc1cc(F)ccc1NCc1ccc([N+](=O)[O-])cc1` gave CHO parental Ca 2, M1 ag parental 21*, M1 PAM parental 2, OX1R antag-1 7, OX1R antag-2 -17 and CHO-K1 Ca antag -9.
Screening CC(C)n1c(CN(C)Cc2ccccc2)nc2c1c(=O)n(C)c(=O)n2C returned CHO parental Ca 69*, OX1R antag-1 54* and OX1R antag-2 16.
CCOc1cc2c3c(c1)C1(C(=O)N3C(C)(C)C=C2C)C(C#N)=C(N)Oc2cc(O)ccc21 (centres undefined) was read as CHO parental Ca -21, M1 ag parental 0, M1 PAM parental 3, OX1R antag-1 5, OX1R antag-2 -22 and CHO-K1 Ca antag 29*.
Screening Cc1ccccc1S(=O)(=O)Cc1ccc(C(=O)N2CCN(c3cccc(C)c3C)CC2)o1 returned CHO parental Ca -4, M1 ag parental 7, M1 PAM parental 4, OX1R antag-1 17, OX1R antag-2 3 and CHO-K1 Ca antag 26*.
`Cn1ncc2c(NNC(=O)C3CCCCC3)ncnc21` gave CHO parental Ca -6, M1 ag parental 0, M1 PAM parental -8, OX1R antag-1 11, OX1R antag-2 7 and CHO-K1 Ca antag 5.
COc1ccc(C(=O)Nc2ccccc2C(=O)NC(Cc2c[nH]c3ccccc23)C(=O)O)cc1 (centres undefined) was read as CHO parental Ca -2, M1 ag parental 0, M1 PAM parental 10, OX1R antag-1 68*, OX1R antag-2 21 and CHO-K1 Ca antag -11.
`CC(C)(C)CC(=O)Nc1nnc(C(F)(F)F)s1` gave CHO parental Ca -8, M1 ag parental 0, M1 PAM parental 9, OX1R antag-1 3, OX1R antag-2 -11 and CHO-K1 Ca antag 2.
`COCCCNC(=O)c1ccccc1Sc1ccc(NC(C)=O)nc1` gave CHO parental Ca -17, M1 ag parental 0, M1 PAM parental -14, OX1R antag-1 24, OX1R antag-2 -28 and CHO-K1 Ca antag 24*.
For CCc1ccc[n+](-c2[nH]c(=O)sc2/C=N/N=C(\[O-])c2ccncc2)c1 the results were CHO parental Ca -7, M1 ag parental 0, M1 PAM parental 5, OX1R antag-1 40*, OX1R antag-2 -14 and CHO-K1 Ca antag 3.
`O=C(CCc1nc(-c2ccccc2)no1)Nc1cccnc1` gave CHO parental Ca -16, M1 ag parental 16*, M1 PAM parental 10, OX1R antag-1 6, OX1R antag-2 -7 and CHO-K1 Ca antag -5.
Screening O=C(NC1CCCCC1)c1cc2c(cc1Cl)N1CCCCCC1=NS2(=O)=O returned M1 ag parental 0, M1 PAM parental -30 and CHO-K1 Ca antag 17.
`CCCCNC(=O)C(=O)Nc1cc2c3c(c1)CCC(=O)N3CCC2` gave CHO parental Ca -15, M1 ag parental 1, M1 PAM parental 0, OX1R antag-1 13, OX1R antag-2 -19 and CHO-K1 Ca antag -11.
For O=C(NCC(=O)N1CCC2(CC1)NCCc1[nH]cnc12)c1ccc2ccccc2c1 the results were CHO parental Ca -4, M1 ag parental 1, M1 PAM parental 13, OX1R antag-1 12, OX1R antag-2 5 and CHO-K1 Ca antag 0.
Screening CCn1cc(C(=O)N(C)CC(OC)OC)c(=O)c2cc(S(=O)(=O)N3CCOCC3)ccc21 returned CHO parental Ca 4, M1 ag parental 1, M1 PAM parental 12, OX1R antag-1 6, OX1R antag-2 -2 and CHO-K1 Ca antag -9.
CCC(C)NC(=O)c1c(N)n(/N=C/c2cccnc2)c2nc3ccccc3nc12 (centres undefined) was read as CHO parental Ca -9, M1 ag parental -1, M1 PAM parental -4, OX1R antag-1 3, OX1R antag-2 -5 and CHO-K1 Ca antag 25*.
`CN1CCN(C(=O)c2ccc3c(c2)S(=O)(=O)c2ccccc2C3=O)CC1` gave CHO parental Ca -8, M1 ag parental 0, M1 PAM parental 22, OX1R antag-1 76*, OX1R antag-2 -7 and CHO-K1 Ca antag -12.
For CN1CCN(c2ccc(S(=O)(=O)N3CCOCC3)cc2)CC1 the results were CHO parental Ca 2, M1 ag parental 0, M1 PAM parental 1, OX1R antag-1 12, OX1R antag-2 -8 and CHO-K1 Ca antag -2.
For COc1ccc(CSc2nc(C)cc(=O)[nH]2)cc1Br the results were CHO parental Ca -10, M1 ag parental 19*, M1 PAM parental 18, OX1R antag-1 7, OX1R antag-2 9 and CHO-K1 Ca antag -3.
`CCC1Oc2ccccc2N(CC(=O)NCCCN2CCOCC2)C1=O` (centres undefined) gave CHO parental Ca -8, M1 ag parental -1, M1 PAM parental -1, OX1R antag-1 11, OX1R antag-2 -5 and CHO-K1 Ca antag 27*.
`CCOC(=O)c1c(S(=O)(=O)Nc2ccc(F)cc2C)c(C)n(C)c1C` gave CHO parental Ca 20, M1 ag parental 0, M1 PAM parental 16, OX1R antag-1 7, OX1R antag-2 -3 and CHO-K1 Ca antag -6.
Screening O=C(Nc1ccc(Br)cc1)c1ccc(F)c(S(=O)(=O)NCc2cccs2)c1 returned CHO parental Ca 0, M1 ag parental 11, M1 PAM parental 0, OX1R antag-1 94*, OX1R antag-2 55* and CHO-K1 Ca antag 28*.
For CC(C)[C@H](NC(=O)NC1CCCc2ccccc21)C(=O)O (some centres undefined) the results were CHO parental Ca -6, M1 ag parental 1, M1 PAM parental 10, OX1R antag-1 8, OX1R antag-2 -23 and CHO-K1 Ca antag -9.
CC1Cc2ccccc2N1C(=O)CN(C)S(=O)(=O)c1cccc2cccnc12 (centres undefined) was read as CHO parental Ca 2, M1 ag parental 3, M1 PAM parental 19, OX1R antag-1 56*, OX1R antag-2 -3 and CHO-K1 Ca antag 2.
For CCOC(=O)N1CCN(C(=O)CSCC(=O)Nc2nc(-c3ccc(OC)cc3)cs2)CC1 the results were CHO parental Ca -20, M1 ag parental 3, M1 PAM parental 21, OX1R antag-1 5, OX1R antag-2 -27 and CHO-K1 Ca antag -10.

Source: PubChem
